ChEMBL document CHEMBL3861997 (Bioorg Med Chem, 2016)

Columns and labels:
[1] = Anticoagulant activity in healthy human plasma assessed as increase in prothrombin time; format: functional
Method in brief: (§1)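 Concentration doubling clotting time (EC2x), human or rabbit plasma. Plasma from centrifugation at 2000 g, 10 min. Inhibitor stock in DMSO, serially diluted; clotting time measured in control plasma and plasma with five to seven inhibitor concentrations. PT run on temperature-controlled automated coagulation analyser with Thromborel-S reagent. Duplicate determinations at each concentration.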

[2] = Anticoagulant activity in healthy human plasma assessed as increase in activated partial thromboplastin time; format: functional
Coagulation factor X = Coagulation factor X (Homo sapiens, UniProt P00742); assay: Inhibition of human coagulation factor 10a assessed as reduction in p-nitroaniline cleavage from pefachrome substrate preincubated for 10 mins followed by substrate addition measured after 20 mins
[3] = Anticoagulant activity in rabbit plasma assessed as increase in prothrombin time; format: functional, Oryctolagus cuniculus; method in brief: as §1
[4] = Anticoagulant activity in rabbit plasma assessed as increase in activated partial thromboplastin time; format: functional, Oryctolagus cuniculus
Rattus norvegicus = species: Rattus norvegicus; assay: Antithrombotic activity in rat venous thrombus model assessed as inhibition of thrombus formation relative to control; format: functional
Method in brief: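 Rat venous stasis model: after 2 h the abdomen was reopened and the vena cava dissected longitudinally. Thrombus removed, held at 37 °C for 24 h, then dry weight measured.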

Coagulation factor X, sequence (P00742 41-179 limits assumed): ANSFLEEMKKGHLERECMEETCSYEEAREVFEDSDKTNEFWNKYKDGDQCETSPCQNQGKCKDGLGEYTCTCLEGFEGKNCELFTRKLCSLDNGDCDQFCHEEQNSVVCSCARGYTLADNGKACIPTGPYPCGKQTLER
Coagulation factor X, sequence (P00742 235-488 limits assumed): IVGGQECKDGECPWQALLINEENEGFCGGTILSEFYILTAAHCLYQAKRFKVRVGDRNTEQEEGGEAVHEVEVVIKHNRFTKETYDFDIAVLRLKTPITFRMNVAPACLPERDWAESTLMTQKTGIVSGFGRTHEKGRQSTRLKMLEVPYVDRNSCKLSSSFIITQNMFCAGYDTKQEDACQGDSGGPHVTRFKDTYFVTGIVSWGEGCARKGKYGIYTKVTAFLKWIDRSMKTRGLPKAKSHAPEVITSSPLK

Question: For `COc1ccc(-n2nc(-c3nc[nH]n3)c3c2C(=O)N(c2ccc(N4CCCCC4=O)cc2)CC3)cc1`, which 2PT [1] is on record?
Answer: 0.5 µM

Question: And the 2aPTT [2]?
Answer: 0.8 µM

Question: What about the IC50 (Coagulation factor X) of the same compound?
Answer: 150 nM

Question: And the 2PT [3]?
Answer: 0.7 µM

Question: What about the 2aPTT [4] of the same compound?
Answer: 1.2 µM

Question: What about the “inhibition (INH)” value (Rattus norvegicus) of the same compound?
Answer: 99%

Question: With `COc1ccc(-n2nc(-c3n[nH]c(=O)n3-c3ccccc3C(F)(F)F)c3c2C(=O)N(c2ccc(N4CCCCC4=O)cc2)CC3)cc1` as the compound, how does the 2PT [1] read?
Answer: 16.8 µM

Question: And the 2aPTT [2]?
Answer: 30.1 µM

Question: And the 2PT [3]?
Answer: 17.9 µM

Question: And the 2aPTT [4]?
Answer: 32.1 µM

Question: With `COc1ccc(-n2nc(-c3nncn3CCN(C)C)c3c2C(=O)N(c2ccc(N4CCCCC4=O)cc2)CC3)cc1` as the compound, how does the 2PT [1] read?
Answer: 3.9 µM

Question: And the 2aPTT [2]?
Answer: 7 µM

Question: What about the 2PT [3] of the same compound?
Answer: 4.4 µM

Question: And the 2aPTT [4]?
Answer: 8 µM

Question: With `CCN(CC)CCCn1cnnc1-c1nn(-c2ccc(OC)cc2)c2c1CCN(c1ccc(N3CCCCC3=O)cc1)C2=O` as the compound, how does the 2PT [1] read?
Answer: 5 µM

Question: What about the 2aPTT [2] of the same compound?
Answer: 10 µM

Question: What about the 2PT [3] of the same compound?
Answer: 6.1 µM

Question: What about the 2aPTT [4] of the same compound?
Answer: 11.1 µM

Question: Which results are given for `COc1ccc(-n2nc(-n3cccc3CN(C)C)c3c2C(=O)N(c2ccc(N4CCCCC4=O)cc2)CC3)cc1`?
Answer: 2PT [1]: 1.5 µM; 2aPTT [2]: 3.5 µM; 2PT [3]: 1.9 µM; 2aPTT [4]: 3.2 µM

Question: For `COc1ccc(-n2nc(-c3n[nH]c(=O)n3-c3ccc(OC)cc3)c3c2C(=O)N(c2ccc(N4CCCCC4=O)cc2)CC3)cc1`, which 2PT [1] is on record?
Answer: 14.8 µM

Question: And the 2aPTT [2]?
Answer: 21.3 µM

Question: And the 2PT [3]?
Answer: 9.2 µM

Question: What about the 2aPTT [4] of the same compound?
Answer: 19.2 µM

Question: With `O=C1CCCCN1c1ccc(N2CCc3c(-c4nc[nH]n4)nn(-c4ccc(OC(F)F)cc4)c3C2=O)cc1` as the compound, how does the 2PT [1] read?
Answer: 3.6 µM

Question: And the 2aPTT [2]?
Answer: 6.6 µM

Question: And the 2PT [3]?
Answer: 4 µM

Question: And the 2aPTT [4]?
Answer: 7.8 µM

Question: For `O=C1CCCCN1c1ccc(N2CCc3c(-c4nc[nH]n4)nn(-c4ccc(Cl)cc4)c3C2=O)cc1`, which 2PT [1] is on record?
Answer: 4.3 µM

Question: What about the 2aPTT [2] of the same compound?
Answer: 8.4 µM

Question: And the 2PT [3]?
Answer: 4.2 µM

Question: And the 2aPTT [4]?
Answer: 9.9 µM

Question: Which results are given for `CCN(CC)Cc1cccn1-c1nn(-c2ccc(OC)cc2)c2c1CCN(c1ccc(N3CCCCC3=O)cc1)C2=O`?
Answer: 2PT [1]: 1.6 µM; 2aPTT [2]: 3.7 µM; 2PT [3]: 2.1 µM; 2aPTT [4]: 3.9 µM

Question: What does the source list for `COc1ccc(-n2nc(-n3cccc3CN3CCOCC3)c3c2C(=O)N(c2ccc(N4CCCCC4=O)cc2)CC3)cc1`?
Answer: 2PT [1]: 1.1 µM; 2aPTT [2]: 2.4 µM; IC50 (Coagulation factor X): 2400 nM; 2PT [3]: 1.7 µM; 2aPTT [4]: 3.9 µM; inhibition (INH) (Rattus norvegicus): 57%

Question: Which 2PT [1] does the source give for `COc1ccc(-n2nc(-c3ncnn3C)c3c2CCN(c2ccc(N4CCCCC4=O)cc2)C3=O)cc1` here?
Answer: 3.3 µM

Question: And the 2aPTT [2]?
Answer: 10 µM

Question: And the 2PT [3]?
Answer: 4.1 µM

Question: And the 2aPTT [4]?
Answer: 15.1 µM

Question: What does the source list for `COc1ccc(-n2nc(-c3n[nH]c(C4CC4)n3)c3c2C(=O)N(c2ccc(N4CCCCC4=O)cc2)CC3)cc1`?
Answer: 2PT [1]: 3.5 µM; 2aPTT [2]: 5.1 µM; 2PT [3]: 4.9 µM; 2aPTT [4]: 6 µM

Question: For `COc1ccc(-n2nc(-c3n[nH]c(C)n3)c3c2C(=O)N(c2ccc(N4CCCCC4=O)cc2)CC3)cc1`, which 2PT [1] is on record?
Answer: 1.6 µM

Question: And the 2aPTT [2]?
Answer: 3.7 µM

Question: And the 2PT [3]?
Answer: 1.9 µM

Question: What about the 2aPTT [4] of the same compound?
Answer: 3.2 µM

Question: Which results are given for `COc1ccc(-n2nc(-c3nncn3CCCN3CCOCC3)c3c2C(=O)N(c2ccc(N4CCCCC4=O)cc2)CC3)cc1`?
Answer: 2PT [1]: 5.5 µM; 2aPTT [2]: 10.5 µM; 2PT [3]: 7.5 µM; 2aPTT [4]: 15 µM

Question: For `O=C1CCCCN1c1ccc(N2CCc3c(-c4nc[nH]n4)nn(-c4ccc(F)cc4)c3C2=O)cc1`, which 2PT [1] is on record?
Answer: 1.8 µM

Question: And the 2aPTT [2]?
Answer: 4.5 µM

Question: And the 2PT [3]?
Answer: 2.8 µM

Question: What about the 2aPTT [4] of the same compound?
Answer: 5.1 µM

Question: What does the source list for `COc1ccc(-n2nc(-c3n[nH]c(=O)n3-c3ccccc3)c3c2C(=O)N(c2ccc(N4CCCCC4=O)cc2)CC3)cc1`?
Answer: 2PT [1]: 12.9 µM; 2aPTT [2]: 20.3 µM; 2PT [3]: 13.3 µM; 2aPTT [4]: 22.1 µM

Question: Which 2PT [1] does the source give for `O=C1CCCCN1c1ccc(N2CCc3c(-c4nc[nH]n4)nn(-c4ccc(Br)cc4)c3C2=O)cc1` here?
Answer: 6.4 µM

Question: What about the 2aPTT [2] of the same compound?
Answer: 11.3 µM

Question: What about the 2PT [3] of the same compound?
Answer: 7.9 µM

Question: And the 2aPTT [4]?
Answer: 10.2 µM

Question: Which 2PT [1] does the source give for `O=C1CCCCN1c1ccc(N2CCc3c(-c4nc[nH]n4)nn(-c4ccc(OC(F)(F)F)cc4)c3C2=O)cc1` here?
Answer: 5.5 µM

Question: What about the 2aPTT [2] of the same compound?
Answer: 10.5 µM

Question: And the 2PT [3]?
Answer: 6.4 µM

Question: What about the 2aPTT [4] of the same compound?
Answer: 12 µM

Question: Which 2PT [1] does the source give for `COc1ccc(-n2nc(C(N)=O)c3c2C(=O)N(c2ccc(C4=NCCN4)cc2)CC3)cc1` here?
Answer: 0.9 µM

Question: And the 2aPTT [2]?
Answer: 0.9 µM

Question: What about the IC50 (Coagulation factor X) of the same compound?
Answer: 1990 nM

Question: And the 2PT [3]?
Answer: 0.7 µM

Question: What about the 2aPTT [4] of the same compound?
Answer: 1 µM

Question: And the “inhibition (INH)” value (Rattus norvegicus)?
Answer: 66%

Question: Which 2PT [1] does the source give for `COc1ccc(-n2nc(-c3n[nH]c(C4CCCO4)n3)c3c2C(=O)N(c2ccc(N4CCCCC4=O)cc2)CC3)cc1` (configuration not stated) here?
Answer: 3.9 µM

Question: What about the 2aPTT [2] of the same compound?
Answer: 6.3 µM

Question: And the 2PT [3]?
Answer: 5 µM

Question: What about the 2aPTT [4] of the same compound?
Answer: 7.9 µM

Question: Which results are given for `COc1ccc(-n2nc(-c3ncn(C)n3)c3c2CCN(c2ccc(N4CCCCC4=O)cc2)C3=O)cc1`?
Answer: 2PT [1]: 0.8 µM; 2aPTT [2]: 1.9 µM; IC50 (Coagulation factor X): 2400 nM; 2PT [3]: 0.9 µM; 2aPTT [4]: 3 µM; inhibition (INH) (Rattus norvegicus): 65%

Question: Which results are given for `COc1ccc(-n2nc(-c3nncn3CCCN(C)C)c3c2C(=O)N(c2ccc(N4CCCCC4=O)cc2)CC3)cc1`?
Answer: 2PT [1]: 4.5 µM; 2aPTT [2]: 9 µM; 2PT [3]: 5.7 µM; 2aPTT [4]: 10.1 µM

Question: Which 2PT [1] does the source give for `COCc1nc(-c2nn(-c3ccc(OC)cc3)c3c2CCN(c2ccc(N4CCCCC4=O)cc2)C3=O)n[nH]1` here?
Answer: 2.4 µM

Question: What about the 2aPTT [2] of the same compound?
Answer: 4.1 µM

Question: And the 2PT [3]?
Answer: 3 µM

Question: And the 2aPTT [4]?
Answer: 6 µM

Question: Which results are given for `COc1ccc(-n2nc(-c3n[nH]c(C(C)(C)C)n3)c3c2C(=O)N(c2ccc(N4CCCCC4=O)cc2)CC3)cc1`?
Answer: 2PT [1]: 1 µM; 2aPTT [2]: 2.3 µM; IC50 (Coagulation factor X): 850 nM; 2PT [3]: 1.4 µM; 2aPTT [4]: 4.1 µM; inhibition (INH) (Rattus norvegicus): 70%

Question: What does the source list for `COc1ccc(-n2nc(C(N)=O)c3c2C(=O)N(c2ccc(C4=NCCCN4)cc2)CC3)cc1`?
Answer: 2PT [1]: 0.9 µM; 2aPTT [2]: 1.1 µM; IC50 (Coagulation factor X): 350 nM; 2PT [3]: 1.1 µM; 2aPTT [4]: 2 µM; inhibition (INH) (Rattus norvegicus): 82%

Question: What does the source list for `COc1ccc(-n2nc(C(N)=O)c3c2C(=O)N(c2ccc(N4CCCCC4=O)cc2)CC3)cc1` [APIXABAN]?
Answer: 2PT [1]: 0.8 µM; 2aPTT [2]: 0.9 µM; 2PT [3]: 0.6 µM; 2aPTT [4]: 1.4 µM; inhibition (INH) (Rattus norvegicus): 96%
